Test results reported in ChEMBL document CHEMBL3865813, “Neolignans from the Arils of Myristica fragrans as Potent Antagonists of CC Chemokine Receptor 3” (J Nat Prod, 2016).
The source made the active and inactive calls. No cut-off for these calls is given here.

What was measured:
[1] = target: T1, C-C chemokine receptor type 3 (Homo sapiens) (UniProt P51677); assay: Antagonist activity at human EGFP-fused CCR3 expressed in mouse L1.2 cells assessed as inhibition of CCL11-induced chemotaxis at 1 uM measured after 1.5 hrs by PicoGreen dsDNA reagent-based assay; type: cell-based
T1 sequence (whole entry): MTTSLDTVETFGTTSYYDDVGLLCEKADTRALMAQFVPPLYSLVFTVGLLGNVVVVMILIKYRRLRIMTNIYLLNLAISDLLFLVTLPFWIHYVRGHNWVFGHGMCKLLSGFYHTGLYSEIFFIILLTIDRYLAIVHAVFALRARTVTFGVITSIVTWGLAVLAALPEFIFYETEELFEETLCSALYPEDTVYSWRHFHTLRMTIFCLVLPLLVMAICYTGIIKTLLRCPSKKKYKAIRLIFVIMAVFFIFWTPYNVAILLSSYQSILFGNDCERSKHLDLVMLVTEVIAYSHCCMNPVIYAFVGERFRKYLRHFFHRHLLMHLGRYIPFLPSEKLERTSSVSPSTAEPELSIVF
How it was run: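 Human CCR3 was stably expressed in mouse pre-B L1.2 cells by a retroviral pMX-IRES-EGFP vector, and EGFP+ cells were sorted. Test sample was at 1 μM (DMSO, 0.5% final) with 10 nM CCL11 in lower wells (phenol red-free RPMI/BSA). Cells at 8 × 10^6/mL crossed a 5 μm filter for 1.5 h at 37 °C. Migrated cells were lysed (0.1% Triton X-100) and quantified with PicoGreen. Three experiments, Dunnett's test vs control.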

Mus musculus = species on record: Mus musculus; assay: Cytotoxicity against mouse L1.2 cells at 1.5 uM; type: toxicity, cell-based; conditions: l1.2, 1.5 µM

Compound	inhibition [1]	Activity (Mus musculus)
C=CCc1cc(OC)c2c(c1)OCO2	Active	–
C=CCc1cc(OC)c(O[C@@H](C)[C@H](OC(C)=O)c2ccc(OC)c(OC)c2)c(OC)c1	Active	–
COc1cc([C@H]2O[C@@H](c3ccc(O)c(OC)c3)[C@@H](C)[C@@H]2C)ccc1O	Active	–
C/C=C/c1cc(OC)c2c(c1)[C@@H](C)[C@H](c1cc(OC)c(O)c(OC)c1)O2	Active	–
C=CCc1cc(OC)c(O[C@H](C)Cc2ccc3c(c2)OCO3)c(OC)c1	Active	–
COc1cc([C@H]2Oc3c(OC)cc(/C=C/C=O)cc3[C@@H]2C)ccc1O	Active	–
C=CCc1cc(OC)c(O[C@H](C)[C@@H](O)c2cc(OC)c(O)c(OC)c2)c(OC)c1	Active	Non-Toxic
C/C=C/c1cc(OC)c2c(c1)[C@@H](C)[C@H](c1ccc(O)c(OC)c1)O2	Active	–
C=CCc1cc(OC)c(O[C@H](C)[C@@H](O)c2ccc3c(c2)OCO3)c(OC)c1	Active	–
COc1cc([C@H]2O[C@@H](c3ccc(O)c(OC)c3)[C@H](C)[C@@H]2C)ccc1O	Active	–
